Data taken from ChEMBL document CHEMBL4038303, “Simultaneous Drug Targeting of the Promoter MYC G-Quadruplex and BCL2 i-Motif in Diffuse Large B-Cell Lymphoma Delays Tumor Growth” (J Med Chem, 2017).
Activity calls are given as the source filed them. No cut-off for these calls is given here.

Tests used:
Homo sapiens [1] = organism: Homo sapiens; experiment: Binding affinity to c-myc G-quadruplex DNA in human HT cells assessed as downregulation of MYC mRNA levels at 3 uM after 24 hrs by qPCR method; assay type: cell-based
Procedure, shortened: (§1)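 DLBCL lines grown in RPMI with 10% FBS (SUDHL4 15% FBS) and penicillin/streptomycin. Cells exposed for 24 h to rising concentrations up to 3 μM; DMSO as vehicle control. Total RNA isolated, target mRNA measured by TaqMan real-time qPCR, normalized to TBP and expressed relative to untreated cells; triplicate experiments, two-tailed t test.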

Mus musculus [2] = experiment: Toxicity in scid mouse xenografted with human U2932 cells assessed as change in body weight at 2.5 to 5 mg/kg, ip administered for 5 consecutive days in presence of CPA; assay type: organism-based; settings: in vivo
Procedure, shortened: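 SCID mice aged 6−8 weeks with serum Ig ≤20 μg/mL received U2932 cells (10 × 10^6 in 100 μL saline) subcutaneously in the left flank. Mice were pair-matched by tumor volume. Compound at 2.5 or 5 mg/kg with 50 mg/kg cyclophosphamide was given ip daily for 5 days. Controls received the diluents. Grubbs' test was used to exclude outliers.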

U2932 [3] = experiment: Potentiation of CPA-induced antitumor activity against human U2932 cells xenografted in SCID mouse assessed as tumor growth inhibition at 7.5 mg/kg, ip for 5 days cotreated with 10 mg/kg NSC-59276 measured on day 15 post first treatment (reference value: 44%); assay type: functional
Procedure, shortened: (§2)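 U2932 DLBCL cells (10 × 10^6 in 100 μL sterile saline, viability >91%) injected subcutaneously into left flank of SCID mice (6−8 weeks, immunoglobulin ≤20 μg/mL). Mice pair-matched by tumor volume. Drugs given ip daily for 5 days, CPA 30 mg/kg; controls received all diluents. Tumor volume = a2 × b/2 (a smallest, b largest diameter); n = 5−8; Grubbs' test for outliers.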

Homo sapiens [4] = organism: Homo sapiens; experiment: Binding affinity to c-myc G-quadruplex DNA in BCL2 translocation-positive human SUDHL4 cells assessed as downregulation of MYC mRNA levels after 24 hrs by qPCR method; procedure, shortened: as §1
Mus musculus [5] = experiment: Toxicity in scid mouse xenografted with human U2932 cells assessed as change in body weight at 5 mg/kg, ip administered for 5 consecutive days cotreated with NSC-59276 and CPA; assay type: organism-based; settings: in vivo
Procedure, shortened: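 SCID mice (6−8 weeks, female or male, serum immunoglobulin ≤20 μg/mL by ELISA) implanted subcutaneously in left flank with 10 × 10^6 U2932 cells in 100 μL saline; pair-matched by tumor volume; dosed ip daily for 5 days; controls received all compound diluents; tumor volume a2 × b/2; outliers by Grubbs' test; two-tailed t test with Šidák–Bonferroni correction.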

Homo sapiens [6] = organism: Homo sapiens; experiment: Binding affinity to c-myc G-quadruplex DNA in human HT cells assessed as downregulation of MYC protein levels up to 3 uM after 24 hrs by Western blot analysis; assay type: cell-based
Procedure, shortened: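 Cell lines treated 24 h with compound up to 3 μM, with untreated and DMSO-treated controls. Lysates (20 μg total protein) probed by Western blot for BCL2 or MYC with antibodies at 1:1000; actin as loading control. Blots representative of triplicate experiments.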

Homo sapiens [7] = organism: Homo sapiens; experiment: Binding affinity to c-myc G-quadruplex DNA in human VAL cells assessed as downregulation of MYC mRNA levels at 0.25 to 3 uM after 6 hrs by qPCR method; assay type: cell-based
Homo sapiens [8] = organism: Homo sapiens; experiment: Binding affinity to […] DNA in BCL2 translocation-positive human SUDHL4 cells assessed as downregulation of BLC2 mRNA levels at 3 uM after 24 hrs by qPCR method; procedure, shortened: as §1
Homo sapiens [9] = organism: Homo sapiens; experiment: Stabilization of c-myc G-quadruplex DNA in BCL2 and MYC translocation-positive human VAL cells assessed as potentiation of CPA-induced apoptosis by measuring increase in caspase-3 activity at 3 uM after 24 hrs in presence of NSC-59276 by AFC based fluorescence assay (reference value: 30%)
Homo sapiens [10] = organism: Homo sapiens; experiment: Binding affinity to BLC2 i-motif promoter DNA in MYC translocation-positive and BCL2 amplification-positive human U2932 cells assessed as downregulation of BLC2 mRNA levels up to 3 uM after 24 hrs by qPCR method; procedure, shortened: as §1
U2932 [11] = experiment: Potentiation of CPA-induced antitumor activity against human U2932 cells xenografted in SCID mouse assessed as tumor growth inhibition at 7.5 mg/kg, ip for 5 days cotreated with 10 mg/kg NSC-59276 measured on day 9 post first treatment (reference value: 50%); assay type: functional; procedure, shortened: as §2
Homo sapiens [12] = organism: Homo sapiens; experiment: Binding affinity to c-myc G-quadruplex DNA in BCL2 and MYC translocation-positive human VAL cells assessed as downregulation of MYC mRNA levels at 3 uM after 24 hrs by qPCR method; procedure, shortened: as §1
U2932 [13] = experiment: Potentiation of CPA-induced antitumor activity against human U2932 cells xenografted in SCID mouse assessed as reduction in tumor burden AUC at 5 to 7.5 mg/kg, ip for 5 days cotreated with 10 mg/kg NSC-59276 measured on day 9 to 15 post first treatment; assay type: functional, organism-based; procedure, shortened: as §2
Homo sapiens [14] = organism: Homo sapiens; experiment: Binding affinity to c-myc G-quadruplex DNA in BCL2 translocation-positive human SUDHL4 cells assessed as downregulation of MYC mRNA levels at 0.25 to 3 uM after 6 hrs by qPCR method
Homo sapiens [15] = organism: Homo sapiens; experiment: Binding affinity to c-myc G-quadruplex DNA in BCL2 translocation-positive human SUDHL4 cells assessed as downregulation of MYC mRNA levels up to 3 uM after 24 hrs by qPCR method relative to control; procedure, shortened: as §1
Mus musculus [16] = experiment: Reduction in Bcl2 mRNA level in tumor of SCID mouse xenografted with human U2932 cells at 5 to 7.5 mg/kg, ip administered for 5 consecutive days cotreated with CPA and NSC-59276 by qPCR method; assay type: functional, organism-based
Procedure, shortened: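 Tumors from U2932 xenograft SCID mice given ip treatment daily for 5 days were harvested. Total RNA was taken from the same tumor preparations used for protein lysates, and MYC or BCL2 mRNA was quantified by TaqMan qPCR normalized to TBP. Comparisons were made with diluent-treated mice or CPA-only mice.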

Homo sapiens [17] = organism: Homo sapiens; experiment: Binding affinity to c-myc G-quadruplex DNA in MYC translocation-positive and BCL2 amplification-positive human U2932 cells assessed as downregulation of MYC mRNA levels up to 3 uM after 24 hrs by qPCR method relative to control; procedure, shortened: as §1
HT = experiment: Down regulation of BLC2 mRNA level in human HT cells up to 3 uM after 24 hrs by qPCR method; assay type: functional, cell-based; procedure, shortened: as §1
U2932 [18] = experiment: Antitumor activity against human U2932 cells xenografted in SCID mouse assessed as reduction in tumor burden at 5 to 7.5 mg/kg, ip for 5 days cotreated with 10 mg/kg NSC-59276 measured on day 9 to 15 post first treatment; assay type: functional, organism-based; procedure, shortened: as §2

Cc1c2ccncc2c(C)c2c1[nH]c1ccc(OCCN(C)C)cc12.Cl.Cl
Activity (Homo sapiens [1]): Active
Activity (Mus musculus [2]): Non-Toxic
TGI (U2932 [3]): 37%
Activity (Homo sapiens [4]): Dose-dependent effect
Activity (Mus musculus [5]): Non-Toxic
Activity (Homo sapiens [6]): Active
Activity (Homo sapiens [7]): Active
Activity (Homo sapiens [8]): Active
Activity (Homo sapiens [9]): 100%
Activity (Homo sapiens [10]): inactive
TGI (U2932 [11]): 50%
Activity (Homo sapiens [12]): Active
Activity (U2932 [13]): Active
Activity (Homo sapiens [14]): Active
Activity (Homo sapiens [15]): < 90%
Activity (Mus musculus [16]): Active
Activity (Homo sapiens [17]): < 90%
Activity (HT): inactive
Activity (U2932 [18]): inactive
